The results in this text go back to ChEMBL document CHEMBL1130380, “Studies on selection blockers. 5. Design, synthesis, and biological profile of sialyl Lewis x mimetics based on modified serine-glutamic acid dipeptides” (J Med Chem, 1997).

In test [1] the target is T1, E-selectin (Mus musculus, UniProt Q00690).
T1 sequence (Q00690 whole entry): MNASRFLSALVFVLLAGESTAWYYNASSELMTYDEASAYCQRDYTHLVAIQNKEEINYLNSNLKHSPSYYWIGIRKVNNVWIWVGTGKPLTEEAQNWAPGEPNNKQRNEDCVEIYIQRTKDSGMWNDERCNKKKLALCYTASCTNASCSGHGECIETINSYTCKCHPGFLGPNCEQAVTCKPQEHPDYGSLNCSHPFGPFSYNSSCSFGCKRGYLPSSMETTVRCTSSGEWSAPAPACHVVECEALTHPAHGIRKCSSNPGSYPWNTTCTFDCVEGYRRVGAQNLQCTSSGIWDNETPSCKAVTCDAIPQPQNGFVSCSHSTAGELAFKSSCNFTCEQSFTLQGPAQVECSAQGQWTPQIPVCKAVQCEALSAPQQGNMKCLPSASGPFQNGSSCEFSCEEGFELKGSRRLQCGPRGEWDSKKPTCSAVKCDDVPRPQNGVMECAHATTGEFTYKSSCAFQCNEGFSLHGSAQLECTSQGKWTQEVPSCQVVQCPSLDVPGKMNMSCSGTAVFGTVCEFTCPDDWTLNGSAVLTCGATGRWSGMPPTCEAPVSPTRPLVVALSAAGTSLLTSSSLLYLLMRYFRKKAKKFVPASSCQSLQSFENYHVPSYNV
The test is described as follows: In vitro inhibitory activity against Selectin E-sialyl Lewis X (sLex) binding. A digest of the protocol:
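sLex-pentaceramide (100 pmol/well) dried onto wells, blocked with 5% BSA-PBS 1 h RT. E-selectin-Ig fusion premixed 30 min RT with biotin-anti-human IgG(Fc)/streptavidin-alkaline phosphatase. Compounds (water stock 10 mM; final 100, 25, 6.25, 1.56 µM) preincubated with complex 30 min RT, then added to wells 45 min at 37 °C. Read-out: p-nitrophenylphosphate in diethanolamine pH 9.8; % binding versus no-compound control, background without selectin-Ig.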

Test [2] concerns the target T2, P-selectin (Mus musculus, UniProt Q01102).
T2 sequence (Q01102 whole entry): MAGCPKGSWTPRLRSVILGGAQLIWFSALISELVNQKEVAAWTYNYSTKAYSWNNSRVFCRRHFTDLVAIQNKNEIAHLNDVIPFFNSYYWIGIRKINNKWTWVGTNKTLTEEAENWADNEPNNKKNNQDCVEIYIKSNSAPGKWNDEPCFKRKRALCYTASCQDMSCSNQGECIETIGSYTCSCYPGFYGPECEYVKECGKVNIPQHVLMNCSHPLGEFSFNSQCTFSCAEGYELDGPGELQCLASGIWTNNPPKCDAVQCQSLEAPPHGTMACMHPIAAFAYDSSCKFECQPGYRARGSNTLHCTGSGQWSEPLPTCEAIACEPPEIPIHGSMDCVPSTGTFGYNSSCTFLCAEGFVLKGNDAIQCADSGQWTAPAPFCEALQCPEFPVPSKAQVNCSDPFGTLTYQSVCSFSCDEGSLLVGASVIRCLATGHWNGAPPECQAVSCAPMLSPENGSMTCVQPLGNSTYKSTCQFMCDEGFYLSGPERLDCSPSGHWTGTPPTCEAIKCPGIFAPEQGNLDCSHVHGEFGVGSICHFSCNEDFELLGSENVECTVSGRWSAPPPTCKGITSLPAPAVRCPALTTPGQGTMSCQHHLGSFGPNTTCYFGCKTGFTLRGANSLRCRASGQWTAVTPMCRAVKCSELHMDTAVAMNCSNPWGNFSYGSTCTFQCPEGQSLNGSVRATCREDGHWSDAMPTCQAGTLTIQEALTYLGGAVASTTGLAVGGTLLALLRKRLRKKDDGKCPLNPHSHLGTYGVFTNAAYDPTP
Nature of the test: Blocking activity using selectin-IgG chimeras in a Selectin P competitive binding assay. The method, boiled down: (§1)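 Selectin-Ig fusion protein is premixed for 30 min at room temperature with biotin-anti-human IgG (Fc) and streptavidin-alkaline phosphatase (each 1:500 in 1% BSA-PBS). The complex is preincubated 30 min with test compound (final 100, 25, 6.25, 1.56 µM; 10 mM water stock). It is then bound 45 min at 37 °C to wells coated with sLex-pentaceramide and blocked with 5% BSA. Read-out is p-nitrophenylphosphate absorbance, expressed as % binding versus controls.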

The target of test [3] is T3, L-selectin (Mus musculus, UniProt P18337).
T3 sequence (P18337 whole entry): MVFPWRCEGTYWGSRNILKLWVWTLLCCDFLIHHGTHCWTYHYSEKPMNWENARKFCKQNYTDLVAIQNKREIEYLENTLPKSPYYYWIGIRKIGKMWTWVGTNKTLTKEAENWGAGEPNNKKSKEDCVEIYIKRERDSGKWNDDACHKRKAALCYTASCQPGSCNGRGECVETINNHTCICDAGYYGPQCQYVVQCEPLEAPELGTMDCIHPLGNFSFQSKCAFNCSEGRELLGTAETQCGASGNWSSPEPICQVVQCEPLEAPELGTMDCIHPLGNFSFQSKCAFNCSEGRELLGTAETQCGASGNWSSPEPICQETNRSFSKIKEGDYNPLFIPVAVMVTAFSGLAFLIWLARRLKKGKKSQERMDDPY
Nature of the test: Blocking activity using selectin-IgG chimeras in a Selectin L competitive binding assay. The method, boiled down: as §1

In test [4] the target is T2, P-selectin. The test is described as follows: Blocking activity using seletin-IgG chimeras in a Selectin P competitive binding assay. The method, boiled down: as §1
Test [5] addresses T3, L-selectin. Nature of the test: Blocking activity using seletin-IgG chimeras in a Selectin L competitive binding assay. The method, boiled down:
as §1

pIC50: −log10 of the molar value. Where only a bound is given, the exact number is not on record here.

The pIC50 is the negative decadic logarithm of the IC50, by convention in mol/L. The low end stands for a large IC50, the high end for a small IC50. For `CCCCCCCCCCCCCCC(CCCCCCCCCCCCCC)C(=O)N[C@H](CO[C@@H]1O[C@@H](C)[C@@H](O)[C@H](O)[C@@H]1O)C(=O)N[C@H](CCC(=O)O)C(=O)NC`, the pIC50 in test [1] was below 3.00; in test [2], 5.72; in test [3], 4.41.
With `CCCCCCCCCCCCCCC(CCCCCCCCCCCCCC)CO[C@@H]1O[C@H](CO)[C@@H](O[C@@H]2O[C@H](CO)[C@H](O)[C@H](OS(=O)(=O)O)[C@H]2O)[C@H](O[C@@H]2O[C@@H](C)[C@@H](O)[C@@H](O)[C@@H]2O)[C@H]1O`, the figures for the pIC50 in test [1], in test [4] and in test [5] were 3.55, 4.00 and 4.52, respectively.
Regarding `CC(=O)N[C@H]1[C@H]([C@H](O)[C@H](O)CO)O[C@@](O[C@H]2[C@@H](O)[C@@H](CO)O[C@@H](O[C@@H]([C@H](O[C@@H]3O[C@@H](C)[C@@H](O)[C@@H](O)[C@@H]3O)[C@H](C=O)NC(C)=O)[C@H](O)CO)[C@@H]2O)(C(=O)O)C[C@@H]1O` [SIALYL LEWIS X], the pIC50 in test [1] was 3.22; in test [4], below 3.00; in test [5], below 3.00.
With `CCCCCCCCCCCCCCC(CCCCCCCCCCCCCC)C(=O)N[C@@H](CO[C@@H]1O[C@@H](C)[C@@H](O)[C@H](O)[C@@H]1O)C(=O)N[C@@H](CCC(=O)O)C(=O)NC`, the pIC50 in test [1] is below 3.00; in test [4], 5.68; in test [5] it was 4.74.
As for `CCCCCCCCCCCCCCC(CCCCCCCCCCCCCC)C(=O)N[C@@H](CO[C@@H]1O[C@@H](C)[C@@H](O)[C@H](O)[C@@H]1O)C(=O)N[C@H](CCC(=O)O)C(=O)NC`, the pIC50 was 5.26 in test [1], 6.15 in test [4] and 5.03 in test [5].
Taken in the same sequence, the figures for `CCCCCCCCCCCCCCC(CCCCCCCCCCCCCC)C(=O)N[C@H](CO[C@@H]1O[C@@H](C)[C@@H](O)[C@H](O)[C@@H]1O)C(=O)N[C@@H](CCC(=O)O)C(=O)NC` were 4.89, 6.30 and 5.22.
